The values below come from ChEMBL document CHEMBL3085686, “New 7-methylguanine derivatives targeting the influenza polymerase PB2 cap-binding domain” (J Med Chem, 2013).

Experiment [1] is described as follows: Inhibition of influenza A virus biotinylated GST-His-tagged H3N2 RNA polymerase PB2 cap-binding domain interaction with EDA-m7GpppA by AlphaScreen assay.
Experiment [2] in a line: Inhibition of influenza A virus His-tagged H3N2 RNA polymerase PB2 cap-binding domain interaction with EDA-m7GpppA by AlphaScreen assay. An outline of the steps:
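His-tagged H3N2 PB2 cap-binding domain binding a biotinylated cap analogue (Biotin-EDA-m7GpppA), read by AlphaScreen with Ni(II)-chelate beads at 7.5 µg/ml each. Compound was 11-point 1:1 serially diluted from 200 µM. Incubation at room temperature in subdued light. IC50 reported.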
Background: Bead proximity is the source of the signal in Alpha formats.

The subject of experiment [3] is Influenza A virus. The experiment is described as follows: Antiviral activity against Influenza A virus (A/Aichi/2/68(H3N2)) VR-547 infected in MDCK cells assessed as reduction in virus-induced cytopathic effect at 50 uM after 48 hrs by CellTiter-Glo assay. Type of experiment: functional, Influenza A virus (A/Aichi/2/1968(H3N2)). Details: scale not given: the % may be the effect or the level left. On the technique in general: Damage to the host cells serves as the signal in cytopathic effect assays.

The subject of experiment [4] is Influenza A virus. The experiment is described as follows: Binding affinity to influenza A virus H5N1 RNA polymerase PB2 cap-binding domain at 10 uM by biacore-based SPR analysis. The method, boiled down:
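Purified H5N1 PB2 cap-binding domain amine-coupled to a CM7 chip at 30 µg/ml in 10 mM phosphate pH 6.5 with 5 mM m7GTP, giving about 7000 RU. Compound injected at 10 µM final (0.5% DMSO) in Tris/EDTA/NaCl/P20/1 mM DTT running buffer at 10 µL/min. Sensorgrams were double-referenced and DMSO-corrected.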
(In SPR one partner is held on a chip, and binding of the other changes the refractive index at the surface.)

The nature of experiment [5]: Binding affinity to influenza A virus H5N1 RNA polymerase PB2 cap-binding domain by biacore-based SPR analysis. The method, boiled down:
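H5N1 PB2-CBD was immobilised by amine coupling (30 µg/ml, with 5 mM m7GTP, pH 6.5; about 7000 RU). Analyte was run over 200 µM to 1 nM in Tris/EDTA/NaCl/P20/DTT buffer with 0.5% DMSO. Data were double-referenced and DMSO-corrected. KD came from a linear curve fit.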

Experiment [6] can be described thus: Inhibition of influenza A virus RNA polymerase PB2 domain-mediated cap binding.

Broadly, the IC50 is the point on the concentration scale where inhibition reaches its midpoint. For the molecule `C[n+]1cn(CC(=O)N[C@H](Cc2ccccc2)C(=O)O)c2nc(N)nc([O-])c21`, the results for the 50% inhibitory concentration (IC50) in experiment [1] and in experiment [2] were not below 200 µM and 65 µM, respectively.

On to `C[n+]1cn(CC(=O)c2ccc3c(c2)NC(=O)CO3)c2nc(N)nc([O-])c21`, for which the IC50 in experiment [1] is not below 200 µM; in experiment [2] it was 23 µM.

On to `CC[n+]1cn(CC(=O)c2ccc(O)c(C(N)=O)c2)c2nc(N)nc([O-])c21`, for which the figures for the IC50 in experiment [1] and in experiment [2] were not below 200 µM and 3.6 µM, respectively. Further, the Activity in the experiment on Influenza A virus [3] is reported as 0.3%.

Consider `C[n+]1cn(CC(=O)N[C@@H](Cc2ccc(O)cc2)C(=O)O)c2nc(N)nc([O-])c21`, for which the half-maximal inhibitory concentration (IC50) in experiment [1] is not below 200 µM; in experiment [2], 80 µM.

Regarding `C[n+]1cn(CCC(=O)O)c2nc(N)nc([O-])c21`, the IC50 in experiment [1] and in experiment [2] was not below 200 µM throughout.

On to `C[n+]1cn(CCCC(=O)O)c2nc(N)nc([O-])c21`, for which the half-maximal inhibitory concentration (IC50) in experiment [1] and in experiment [2] was not below 200 µM throughout.

As for `C[n+]1cn(C(C(=O)c2ccccc2)c2ccccc2)c2nc(N)nc([O-])c21` (stereo not given), the 50% inhibitory concentration (IC50) in experiment [1] is not below 200 µM; in experiment [2], 42 µM.

As for `C[n+]1cn(CCCCC(=O)O)c2nc(NCCCCC(=O)O)nc([O-])c21`, the IC50 in experiment [1] is not below 200 µM; in experiment [2], 5.3 µM. Also, the Activity in the experiment with Influenza A virus [3] is listed as -3.3%. The same molecule registered an RU in the experiment with Influenza A virus [4] of 17.5.

In the case of `C[n+]1cn(CCCCCC(=O)O)c2nc(N)nc([O-])c21`, the IC50 in experiment [1] and in experiment [2] was not below 200 µM in each case.

In the case of `C[n+]1cn(CC(=O)Nc2cc(C(=O)O)cc(C(=O)O)c2)c2nc(N)nc([O-])c21`, the IC50 in experiment [1] and in experiment [2] was not below 200 µM each time.

In the case of `C[n+]1cn(CC(=O)N[C@@H](CC(=O)O)C(=O)O)c2nc(N)nc([O-])c21`, the figures for the IC50 in experiment [1] and in experiment [2] were 124 µM and 33 µM, respectively.

Take `CC(C(=O)c1ccccc1)n1c[n+](C)c2c([O-])nc(N)nc21` (stereo not given): the IC50 is not below 200 µM in experiment [1] and 65 µM in experiment [2].

Turning to `C[n+]1cn(CC(=O)N[C@@H](Cc2ccccc2)C(=O)O)c2nc(N)nc([O-])c21`, the IC50 in experiment [1] was not below 200 µM; in experiment [2], 88 µM.

With `C[n+]1cn(CC(=O)N[C@@H](CCC(=O)O)C(=O)O)c2nc(N)nc([O-])c21`, the IC50 in experiment [1] was not below 200 µM; in experiment [2] it was 45 µM. Further, the Activity with Influenza A virus [3] is given as -1.8%. This molecule also yielded an RU in the experiment on Influenza A virus [4] of 13.8.

As for `C[n+]1cn(CC(=O)O)c2nc(NCC(=O)O)nc([O-])c21`, the IC50 is not below 200 µM in experiment [1] and 44 µM in experiment [2].

As for `C[n+]1cn(CCCC(=O)O)c2nc(NCCCC(=O)O)nc([O-])c21`, the half-inhibitory concentration (IC50) in experiment [1] was not below 200 µM; in experiment [2], 141 µM.

Consider `CC(=O)Nc1nc([O-])c2c(n1)n(CC(=O)c1ccc(O)c(C(N)=O)c1)c[n+]2C`, for which the 50% inhibitory concentration (IC50) was not below 200 µM in experiment [1] and 129 µM in experiment [2].

In the case of `C[n+]1cn(CC(=O)N[C@H](Cc2ccccc2)C(=O)O)c2nc(NCCCCC(=O)O)nc([O-])c21`, the IC50 was not below 200 µM in experiment [1] and 53 µM in experiment [2].

With `C[n+]1cn(-c2ccccc2)c2nc(N)nc([O-])c21`, the 50% inhibitory concentration (IC50) in experiment [1] is not below 200 µM; in experiment [2], 140 µM.

Consider `C[n+]1cn(CC(=O)O)c2nc(NCCCCC(=O)O)nc([O-])c21`, for which the concentration for half-maximal inhibition (IC50) in experiment [1] is not below 200 µM; in experiment [2] it was 95 µM.

Take `C[n+]1cn(CC(=O)N[C@H](CC(=O)O)C(=O)O)c2nc(N)nc([O-])c21`: the IC50 is not below 200 µM in experiment [1] and 91 µM in experiment [2].

As a reminder, the Kd is the equilibrium constant for the complex coming apart. In the case of `C[n+]1cn(CC(=O)c2ccc(O)c(C(N)=O)c2)c2nc(N)nc([O-])c21`, the figures for the concentration for half-maximal inhibition (IC50) in experiment [1] and in experiment [2] were not below 200 µM and 7.5 µM, respectively. The molecule further showed a dissociation constant Kd in experiment [5] of 13 µM. Besides, the Activity in the experiment on Influenza A virus [3] was -0.2%. Moreover, the RU in the experiment on Influenza A virus [4] worked out at 85.8.

As to `C[n+]1cn(CC(=O)NCC(=O)O)c2nc(N)nc([O-])c21`, the half-inhibitory concentration (IC50) in experiment [1] and in experiment [2] was not below 200 µM in each case.

With `CC(=O)Nc1nc([O-])c2c(n1)n(CC(=O)O)c[n+]2C`, the IC50 in experiment [1] and in experiment [2] was not below 200 µM in each case.

As to `COc1ccc(-n2c[n+](C)c3c([O-])nc(N)nc32)cc1OC`, the IC50 in experiment [1] is not below 200 µM; in experiment [2], 50 µM.

Turning to `C=CC[n+]1cn(CC(=O)c2ccc(O)c(C(N)=O)c2)c2nc(N)nc([O-])c21`, the concentration for half-maximal inhibition (IC50) in experiment [1] was not below 200 µM; in experiment [2], 60 µM. In addition, in the experiment with Influenza A virus [3], the Activity is given as 0%.

As for `NC(=O)c1cc(C(=O)Cn2c[n+](Cc3ccccc3)c3c([O-])nc(N)nc32)ccc1O`, the half-inhibitory concentration (IC50) in experiment [1] was not below 200 µM; in experiment [2], 195 µM.

For `C[n+]1cn(CC(=O)c2ccc3ccccc3c2)c2nc(N)nc([O-])c21`, the IC50 in experiment [1] was not below 200 µM; in experiment [2], 7.6 µM. For the same molecule, the Activity in the experiment on Influenza A virus [3] is -3.2%.

`C[n+]1cn(-c2cccc(C(=O)O)c2)c2nc(N)nc([O-])c21`: the IC50 in experiment [1] is not below 200 µM; in experiment [2], 44 µM.

As to `C[n+]1cn(CC(=O)O)c2nc(N)nc([O-])c21`, the concentration for half-maximal inhibition (IC50) in experiment [1] and in experiment [2] was not below 200 µM in each case.

For `C[n+]1cn(-c2ccc(C(=O)O)cc2)c2nc(N)nc([O-])c21`, the IC50 is not below 200 µM in experiment [1] and 181 µM in experiment [2].

In the case of `Nc1nc2c(ncn2CC(=O)c2ccc(O)c(C(=O)O)c2)c(=O)[nH]1`, the half-maximal inhibitory concentration (IC50) in experiment [1] amounted to 4.8 µM; in experiment [2] it was 5.6 µM. Moreover, the Activity with Influenza A virus [3] worked out at 1.1%. Further, the RU in the experiment with Influenza A virus [4] was 22.6.

As for `C[n+]1cn(CCCCC(=O)O)c2nc(N)nc([O-])c21`, the IC50 in experiment [1] and in experiment [2] was not below 200 µM in each case.

As for `NC(=O)c1cc(C(=O)Cn2cnc3c(=O)[nH]c(N)nc32)ccc1O`, the IC50 in experiment [1] was found to be 141 µM; in experiment [2], 49 µM. For the same molecule, the Activity with Influenza A virus [3] is -0.5%. Besides, the RU in the experiment with Influenza A virus [4] is 20.4.

In the case of `C[n+]1cn(CC(=O)c2ccc(O)c(C(=O)O)c2)c2nc(N)nc([O-])c21`, the IC50 is 2.2 µM in experiment [1] and 0.6 µM in experiment [2].

In the case of `C[n+]1cn(CC(=O)c2ccccc2)c2nc(N)nc([O-])c21`, the results for the IC50 in experiment [1] and in experiment [2] were not below 200 µM and 13.7 µM, respectively. Besides, the Activity in the experiment on Influenza A virus [3] is on record as -2.3%.

As for `Nc1nc2c(c(=O)[nH]1)[n+](Cc1ccccc1)cn2CCCCO`, the half-inhibitory concentration (IC50) in experiment [1] is not below 200 µM; in experiment [2], not below 200 µM; in experiment [6], 45 µM.
